Publication PMC8442886 (Science Advances, 2021)
Starred links: 1 amine or outer side, 2 acyl side, 3 side chain; linkers in the order of their positions; H or OH if unused. Positions of bridges follow the written chain, without caps; N, C: chain ends. Non-standard residues stand in square brackets, D forms with d. Residues, ends and D or L forms follow the SMILES beside them. No end group written: not given here. *: point of attachment. X1 = NC(=O)CC[C@@H]1NC(=O)[C@H](CO)N=C1N[C@@H](CO)C(=O)*; X2 = NC(=O)C[C@H](N[*:1])c1nc(C(=O)[*:2])cs1; X4 = NC(=O)C[C@H](N[*:1])c1nc(C(=O)[*:2])co1; X3 = O=C(c1csc([C@H](CO)N[*:1])n1)[*:2]

Legend:
[1] = tested on: E. coli ΔsbmA cells (JW0368) expressing SbmA mutants; type: cell-based, Escherichia coli; settings: for antibiotic sensitivity of cells carrying SbmA Tyr116 mutation: Tyr116 (potential periplasmic gate) mutant
[2] = molecular target: T1, BacA (Rhizobium meliloti, UniProt Q08120); assay: Microscale thermophoresis; type: binding, Sinorhizobium meliloti; settings: BacA-ND complex; MST
T1 sequence (Q08120 1-420): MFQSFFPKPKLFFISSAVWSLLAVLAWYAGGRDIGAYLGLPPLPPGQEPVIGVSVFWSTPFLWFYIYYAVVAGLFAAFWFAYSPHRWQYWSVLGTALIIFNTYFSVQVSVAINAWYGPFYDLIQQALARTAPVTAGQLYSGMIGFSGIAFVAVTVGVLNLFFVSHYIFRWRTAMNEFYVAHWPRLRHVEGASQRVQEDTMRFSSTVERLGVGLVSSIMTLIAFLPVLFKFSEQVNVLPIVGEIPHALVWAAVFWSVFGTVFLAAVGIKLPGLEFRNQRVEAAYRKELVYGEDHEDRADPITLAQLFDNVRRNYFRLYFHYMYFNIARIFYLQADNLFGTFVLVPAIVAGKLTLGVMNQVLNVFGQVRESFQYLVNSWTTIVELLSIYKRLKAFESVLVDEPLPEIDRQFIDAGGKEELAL
Summary of the method: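 Purified protein mixed into DDM-solubilized lipid (7.5 mM lipid, 33 mM DDM) for 30 min at 28°C. Alexa Fluor 647–labeled MSP1E3D1 (S22C/A121C) added, then Amberlite XAD-2 overnight at 28°C, and nanodiscs purified by SEC. Labeled nanodiscs (20 nM) incubated 15 min in the dark with test compound in 20 mM K-Hepes pH 8, 150 mM KCl, 0.005% Tween 20 (DMSO 1.25% final). Kd from a 1:1 fit of the MST signal, three independent measurements.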

[3] = molecular target: Escherichia coli inner membrane transporter SbmA (E. coli) (UniProt P0AFY6); assay: MST
[4] = molecular target: the molecule itself; assay: cryo-EM structure
[5] = molecular target: the molecule itself; assay: cryo-EM structure; remark: listed apart in the source

## CC(C)C[C@H](NC(=O)CNC(=O)CNC(=O)[C@@H](NC(=O)c1csc([C@H](CC(N)=O)NC(=O)[C@H](C)NC(=O)[C@H](CO)NC(=O)c2coc([C@H](CC(N)=O)NC(=O)[C@H](CO)NC(=O)c3csc([C@H](CO)NC(=O)[C@H](C)NC(=O)c4csc([C@H](CC(N)=O)NC(=O)CNC(=O)[C@@H]5CCCN5C(=O)[C@H](CO)NC5=N[C@@H](CO)C(=O)N[C@H]5CCC(N)=O)n4)n3)n2)n1)[C@@H](C)O)C(=O)O [KLB, klebsazolicin] (X1-PG[X2]A[X3]S[X4]SA[X2]TGGL-OH; C-terminus assumed)
[1]
  antibiotic sensitivity of cells carrying SbmA Tyr116 mutation: resistant

## bleomycin
[2]
  Kd: 0.019 ± 0.011 µM
[1]
  antibiotic sensitivity of cells carrying SbmA Tyr116 mutation: slightly increased sensitivity
[1]; Tyr368Ala (first internal gate) mutant
  antibiotic sensitivity of cells carrying SbmA Tyr368Ala mutant: additionally sensitized

## microcin J25 (GGAGHVPEYFVGIGTPISFYG; lactam N-8; ends not checked; UniProt Q9X2V7 38-58, looked up) [MccJ25]
[1]
  antibiotic sensitivity of cells carrying SbmA Tyr116 mutation: resistant

## klebsazolicin (peptide)
[3]
  Kd: 0.849 µM

B1: BacA from Sinorhizobium meliloti (natural protein, S. meliloti, UniProt Q08120 1-420, looked up)
chain: T1 sequence (Q08120 1-420)
[4]
  binding result: binds

B2: Escherichia coli inner membrane transporter SbmA (natural protein, E. coli)
chain: MFKSFFPKPGTFFLSAFVWALIAVIFWQAGGGDWVARITGASGQIPISAARFWSLDFLIFYAYYIVCVGLFALFWFIYSPHRWQYWSILGTALIIFVTWFLVEVGVAVNAWYAPFYDLIQTALSSPHKVTIEQFYREVGVFLGIALIAVVISVLNNFFVSHYVFRWRTAMNEYYMANWQQLRHIEGAAQRVQEDTMRFASTLENMGVSFINAIMTLIAFLPVLVTLSAHVPELPIIGHIPYGLVIAAIVWSLMGTGLLAVVGIKLPGLEFKNQRVEAAYRKELVYGEDDATRATPPTVRELFSAVRKNYFRLYFHYMYFNIARILYLQVDNVFGLFLLFPSIVAGTITLGLMTQITNVFGQVRGAFQYLINSWTTLVELMSIYKRLRSFEHELDGDKIQEVTHTLS
[5]
  stoichiometry N: 2
